Here are results for 17 compounds from ChEMBL document CHEMBL1145382, “Novel ergopeptides as dual ligands for adenosine and dopamine receptors” (J Med Chem, 2007).

Experiment [1] concerns the target D(1A) dopamine receptor (Homo sapiens) (UniProt P21728). Nature of the experiment: Agonist activity at dopamine D1 receptor transfected in mouse L(tk-) cells assessed as stimulation of cAMP levels. The experiment is classed as functional, cell-based. A digest of the protocol:
(§1)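 Mouse Ltk- fibroblasts cotransfected with human A1R and D1R, serum-starved 12-16 h. In HBSS with 50 µM zardaverine, then 50 µM ergopeptide, with or without 20 nM SKF or 50 µM SCH. 35 min total incubation. cAMP by competitive enzyme immunoassay. Three to six determinations, t test.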
(Changes in cAMP serve as a functional read-out for many G protein-coupled receptors.)

Experiment [2] addresses D(2) dopamine receptor (Homo sapiens) (UniProt P14416). Nature of the experiment: Agonist activity at dopamine D2 receptor in SH-SY5Y cells assessed as inhibition of forskolin-activated intracellular cAMP production at 50 uM. The experiment is classed as functional, cell-based. A digest of the protocol: (§2)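 SH-SY5Y cells expressing human D2LR, preincubated 5-10 min at 22 °C with 5 µM ZM to block A2AR. Then 50 µM zardaverine, 10 µM forskolin, and 50 µM ergopeptide, with or without 150 nM quinpirole or 50 µM raclopride. 35 min total. cAMP by enzyme immunoassay. Three to six determinations, t test.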

The target of experiment [3] is D(1A) dopamine receptor (Homo sapiens) (UniProt P21728). Nature of the experiment: Antagonist activity at dopamine D1 receptor transfected in mouse L(tk-) cells assessed as inhibition of SKF-induced stimulation of forskolin-induced cAMP levels. The experiment is classed as functional, cell-based. A digest of the protocol: as §1
In experiment [4] the target is T1, Adenosine receptor A1 (Homo sapiens) (UniProt P30542).
T1 sequence (whole entry): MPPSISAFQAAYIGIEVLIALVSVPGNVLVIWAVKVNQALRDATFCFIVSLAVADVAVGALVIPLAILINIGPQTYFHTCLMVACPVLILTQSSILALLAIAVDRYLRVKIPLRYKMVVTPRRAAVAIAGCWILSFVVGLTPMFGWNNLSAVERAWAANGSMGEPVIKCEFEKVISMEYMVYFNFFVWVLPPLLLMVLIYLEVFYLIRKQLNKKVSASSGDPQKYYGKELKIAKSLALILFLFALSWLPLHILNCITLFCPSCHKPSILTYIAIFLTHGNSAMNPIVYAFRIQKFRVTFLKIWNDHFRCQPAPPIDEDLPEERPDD
The experiment in a line: Antagonist activity at adenosine A1 receptor transfected in mouse L(tk-) cells assessed as inhibition of R-PIA-induced decrease in forskolin-induced cAMP levels. It is filed as functional, cell-based. A digest of the protocol:
(§3)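 Mouse Ltk- fibroblasts cotransfected with human A1R and D1R, preincubated 5-10 min at 22 °C with 50 µM SCH to block D1R. Then 50 µM zardaverine, 10 µM forskolin, and 50 µM ergopeptide, with or without 20 nM R-PIA or 50 µM DPCPX. 35 min total. cAMP by enzyme immunoassay. Three to six determinations.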

Experiment [5] addresses D(2) dopamine receptor (Homo sapiens) (UniProt P14416). The experiment in a line: Displacement of [3H]YM 09151-2 from dopamine D2 receptor in lamb striatum membrane at 50 uM after 2 hrs. The note with it: Ovis aries, target entry is the homologue from another species. The experiment is classed as cell membranes. A digest of the protocol: (§4)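 Single-concentration screen at 50 µM ergopeptide on lamb striatal membranes (0.5 mg protein/mL), 22 °C, 50 mM Tris-HCl pH 7.4. Radioligands: [3H]SCH 23390 1.2 nM (D1), [3H]YM 09151-2 0.9 nM (D2), [3H]R-PIA 2.2 nM (A1, with MgCl2 and ADA), [3H]CGS 21680 20.1 nM (A2A, with MgCl2 and ADA). Specific binding displaced, after filtration and scintillation counting.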
On the technique in general: Displacement assays read how much labelled ligand stays bound in the presence of the test substance.

The target in experiment [6] is T2, Adenosine receptor A2a (Homo sapiens, UniProt P29274). The experiment in a line: Displacement of [3H]CGS 21680 from adenosine A2A receptor in lamb striatum membrane at 50 uM after 2 hrs. The experiment is classed as cell membranes. The settings on record: Ovis aries, target entry is the homologue from another species. A digest of the protocol:
as §4

The target of experiment [7] is D(1A) dopamine receptor (Homo sapiens) (UniProt P21728). Nature of the experiment: Displacement of [3H]SCH 23390 from dopamine D1 receptor in lamb striatum membrane at 50 uM after 1 hr. It is filed as cell membranes. The settings on record: Ovis aries, target entry is the homologue from another species. A digest of the protocol:
as §4

In experiment [8] the target is T2, Adenosine receptor A2a. The experiment in a line: Agonist activity at adenosine A2A receptor in SH-SY5Y cells assessed as CGS-induced intracellular cAMP production at 50 uM. It is filed as functional, cell-based. A digest of the protocol: (§5)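 SH-SY5Y neuroblastoma cells, endogenous A2AR, stably carrying human D2LR. Serum-starved 12-16 h, in HBSS with 50 µM zardaverine for 10 min, then 50 µM ergopeptide, alone or with the A2AR agonist CGS. 35 min total incubation. cAMP by competitive enzyme immunoassay. Three to six determinations, Student's t test.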

Experiment [9] concerns the target T1, Adenosine receptor A1 (Homo sapiens). Nature of the experiment: Displacement of [3H]R-PIA from adenosine A1 receptor in lamb striatum membrane at 50 uM after 1 hr. The settings on record: Ovis aries, target entry is the homologue from another species. It is filed as cell membranes. A digest of the protocol: as §4
The target is the same in experiment [10]. Nature of the experiment: Agonist activity at adenosine A1 receptor transfected in mouse L(tk-) cells assessed as decrease in forskolin-induced cAMP levels. The experiment is classed as functional, cell-based. A digest of the protocol: as §3
Experiment [11] has as its target T2, Adenosine receptor A2a. The experiment in a line: Antagonist activity at adenosine A2A receptor in SH-SY5Y cells assessed as CGS-induced intracellular cAMP production at 50 uM. The experiment is classed as functional, cell-based. A digest of the protocol: as §5
For experiment [12], the target named is D(2) dopamine receptor (Homo sapiens) (UniProt P14416). Nature of the experiment: Antagonist activity at dopamine D2 receptor in SH-SY5Y cells assessed as effect on forskolin-activated intracellular cAMP production at 50 uM. The experiment is classed as functional, cell-based. A digest of the protocol:
as §2

Calls of active or inactive are those of the source. The calls are words filed in the database; no cut-off is given here. Non-standard residues stand in square brackets, D forms with d. Residues, ends and D or L forms follow the SMILES beside them. Phe(4-NO2) = N[C@@H](Cc1ccc([N+](=O)[O-])cc1)C(=O)O; Phe(4-F) = N[C@@H](Cc1ccc(F)cc1)C(=O)O; hCha = N[C@@H](CCC1CCCCC1)C(=O)O Where only a bound is given, the exact number is not on record here.

D(1A) dopamine receptor (Homo sapiens), sequence (P21728 whole entry): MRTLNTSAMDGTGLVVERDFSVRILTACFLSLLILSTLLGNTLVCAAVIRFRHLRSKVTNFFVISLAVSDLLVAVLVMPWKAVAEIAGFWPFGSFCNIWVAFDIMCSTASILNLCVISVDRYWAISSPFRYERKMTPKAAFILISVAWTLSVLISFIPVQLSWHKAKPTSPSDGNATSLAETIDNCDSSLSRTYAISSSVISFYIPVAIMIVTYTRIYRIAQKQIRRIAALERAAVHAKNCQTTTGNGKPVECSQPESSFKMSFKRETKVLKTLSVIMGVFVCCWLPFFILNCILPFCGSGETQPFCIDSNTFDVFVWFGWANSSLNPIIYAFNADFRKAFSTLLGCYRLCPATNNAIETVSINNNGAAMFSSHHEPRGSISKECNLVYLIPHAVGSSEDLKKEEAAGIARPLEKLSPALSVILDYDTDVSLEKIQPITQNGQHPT
T2 sequence (P29274 whole entry): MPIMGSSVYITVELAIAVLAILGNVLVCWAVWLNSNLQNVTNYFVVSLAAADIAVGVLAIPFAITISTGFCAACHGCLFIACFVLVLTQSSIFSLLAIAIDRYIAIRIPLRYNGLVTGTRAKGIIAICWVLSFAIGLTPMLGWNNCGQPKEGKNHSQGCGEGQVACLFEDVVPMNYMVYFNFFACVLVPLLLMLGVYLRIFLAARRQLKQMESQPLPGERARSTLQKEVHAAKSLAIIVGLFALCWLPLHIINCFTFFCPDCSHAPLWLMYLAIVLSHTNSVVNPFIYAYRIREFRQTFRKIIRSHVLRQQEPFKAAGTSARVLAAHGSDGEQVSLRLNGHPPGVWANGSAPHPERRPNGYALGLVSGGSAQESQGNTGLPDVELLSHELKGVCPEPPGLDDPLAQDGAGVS
D(2) dopamine receptor (Homo sapiens), sequence (P14416 whole entry): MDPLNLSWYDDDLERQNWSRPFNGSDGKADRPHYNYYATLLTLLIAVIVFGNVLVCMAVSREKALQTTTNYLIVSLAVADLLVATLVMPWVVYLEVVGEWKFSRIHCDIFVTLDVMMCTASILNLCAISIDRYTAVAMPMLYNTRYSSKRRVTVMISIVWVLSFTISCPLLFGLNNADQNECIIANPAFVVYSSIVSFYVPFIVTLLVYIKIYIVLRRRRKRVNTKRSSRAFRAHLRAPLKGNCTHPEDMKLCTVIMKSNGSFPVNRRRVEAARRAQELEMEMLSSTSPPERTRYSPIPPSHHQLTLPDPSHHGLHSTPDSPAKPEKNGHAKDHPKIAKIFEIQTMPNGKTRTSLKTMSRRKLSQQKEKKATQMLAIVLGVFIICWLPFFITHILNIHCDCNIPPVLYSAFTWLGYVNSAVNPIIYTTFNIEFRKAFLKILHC

`CN1C[C@H](C(=O)N[C@@H](Cc2ccc([N+](=O)[O-])cc2)C(=O)N[C@@H](CCC2CCCCC2)C(=O)N2CCCC(C(N)=O)C2)C=C2c3cccc4[nH]cc(c34)C[C@H]21` (some centres undefined): the outcome in experiment [1], in [2] and in experiment [4] was Active. The outcome (in experiment [3]; on Adenosine receptor A2a [8]; in experiment [10]) was inactive. For the same compound, the Activity (in [5]; at Adenosine receptor A2a [6]; in [7]; in experiment [9]) was < 40% each time.
Consider `CN1C[C@H](C(N)=O)C=C2c3cccc4[nH]cc(c34)C[C@H]21`, for which the Activity (in experiment [5]; at Adenosine receptor A2a [6]; in experiment [7]; in [9]) was < 40% throughout.
As to `CC(=O)N[C@H](C(=O)N[C@@H](Cc1ccc(F)cc1)C(=O)N1CCC[C@H]1C(N)=O)C(C)C` (Ac-Val-[Phe(4-F)]-Pro-NH2), the Activity (in experiment [5]; at Adenosine receptor A2a [6]; in experiment [7]; in experiment [9]) was < 40% in each case.
On to `CC(=O)N[C@@H](CCC1CCCCC1)C(=O)N[C@@H](Cc1ccc(F)cc1)C(=O)N1CCC[C@H]1C(N)=O` (Ac-[hCha]-[Phe(4-F)]-Pro-NH2), for which the Activity (in experiment [5]; at Adenosine receptor A2a [6]; in [7]; in [9]) was < 40% each time.
With `CC(C)[C@H](NC(=O)[C@H]1C=C2c3cccc4[nH]cc(c34)C[C@H]2N(C)C1)C(=O)N[C@@H](Cc1ccc([N+](=O)[O-])cc1)C(=O)N1CCC[C@H]1C(N)=O`, the result (in experiment [1]; in experiment [2]; in experiment [4]; on Adenosine receptor A2a [11]) was Active. Moreover, the result (in experiment [3]; on Adenosine receptor A2a [8]; in experiment [10]) was inactive. Moreover, the Activity (in experiment [5]; on Adenosine receptor A2a [6]; in experiment [7]; in [9]) was < 40% each time.
In the case of `CC(C)[C@H](NC(=O)[C@H](CCC1CCCCC1)NC(=O)[C@@H]1C=C2c3cccc4[nH]cc(c34)C[C@H]2N(C)C1)C(=O)N1CCC[C@H]1C(N)=O`, the result (in [1]; in [2]; in experiment [4]; at Adenosine receptor A2a [11]) was Active. Further, the outcome (in experiment [3]; at Adenosine receptor A2a [8]; in experiment [10]) was inactive. Also, the Activity (in experiment [5]; on Adenosine receptor A2a [6]; in [7]; in experiment [9]) was < 40% each time.
Consider `CC(C)[C@H](NC(=O)[C@H](Cc1ccc([N+](=O)[O-])cc1)NC(=O)[C@@H]1C=C2c3cccc4[nH]cc(c34)C[C@H]2N(C)C1)C(=O)N1c2ccccc2C[C@H]1C(N)=O`, for which the outcome in experiment [1], in experiment [2] and in experiment [4] was Active. In addition, the outcome (in experiment [3]; at Adenosine receptor A2a [8]; in experiment [10]) was inactive. The Activity (in [5]; on Adenosine receptor A2a [6]; in experiment [7]; in [9]) was < 40% in each case.
For `CC(=O)N[C@@H](Cc1ccc([N+](=O)[O-])cc1)C(=O)N[C@@H](CCC1CCCCC1)C(=O)N1CCCC(C(N)=O)C1` (some centres undefined), the Activity (in experiment [5]; on Adenosine receptor A2a [6]; in [7]; in [9]) was < 40% each time.
As for `CC(=O)N[C@H](C(=O)N[C@@H](CCC1CCCCC1)C(=O)N1c2ccccc2C[C@H]1C(N)=O)C(C)C`, the Activity (in experiment [5]; on Adenosine receptor A2a [6]; in experiment [7]; in experiment [9]) was < 40% in each case.
For `CC(=O)N[C@@H](CCC1CCCCC1)C(=O)N[C@H](C(=O)N1CCC[C@H]1C(N)=O)C(C)C` (Ac-[hCha]-Val-Pro-NH2), the Activity (in experiment [5]; at Adenosine receptor A2a [6]; in experiment [7]; in experiment [9]) was < 40% throughout.
Take `CC(=O)N[C@@H](Cc1ccc([N+](=O)[O-])cc1)C(=O)N[C@@H](Cc1ccc(F)cc1)C(=O)N1CCCC(C(N)=O)C1` (some centres undefined): the Activity (in [5]; at Adenosine receptor A2a [6]; in experiment [7]; in [9]) was < 40% throughout.
As to `CC(C)[C@H](NC(=O)[C@@H]1C=C2c3cccc4[nH]cc(c34)C[C@H]2N(C)C1)C(=O)N[C@@H](Cc1ccc(F)cc1)C(=O)N1CCC[C@H]1C(N)=O`, the outcome in experiment [1], in experiment [4] and in experiment [12] was Active. Also, the result (in experiment [3]; at Adenosine receptor A2a [8]; in [10]) was inactive. The Activity (in experiment [5]; on Adenosine receptor A2a [6]; in experiment [7]; in experiment [9]) was < 40% in each case.
On to `CC(=O)N[C@H](C(=O)N[C@@H](Cc1ccc([N+](=O)[O-])cc1)C(=O)N1CCC[C@H]1C(N)=O)C(C)C` (Ac-Val-[Phe(4-NO2)]-Pro-NH2), for which the Activity (in experiment [5]; at Adenosine receptor A2a [6]; in experiment [7]; in experiment [9]) was < 40% each time.
Consider `CC(=O)N[C@@H](Cc1ccc([N+](=O)[O-])cc1)C(=O)N[C@H](C(=O)N1c2ccccc2C[C@H]1C(N)=O)C(C)C`, for which the Activity (in experiment [5]; on Adenosine receptor A2a [6]; in experiment [7]; in experiment [9]) was < 40% in each case.
For the compound `CC(=O)N[C@H](C(=O)N[C@@H](CCC1CCCCC1)C(=O)N1CCCC(C(N)=O)C1)C(C)C` (some centres undefined), the Activity (in experiment [5]; at Adenosine receptor A2a [6]; in experiment [7]; in experiment [9]) was < 40% throughout.
Take `CN1C[C@H](C(=O)N[C@@H](Cc2ccc([N+](=O)[O-])cc2)C(=O)N[C@@H](Cc2ccc(F)cc2)C(=O)N2CCCC(C(N)=O)C2)C=C2c3cccc4[nH]cc(c34)C[C@H]21` (some centres undefined): the outcome (in [1]; in [2]; in experiment [4]; on Adenosine receptor A2a [11]) was Active. Also, the result (in experiment [3]; on Adenosine receptor A2a [8]; in [10]) was inactive. The Activity (in experiment [5]; on Adenosine receptor A2a [6]; in [7]; in experiment [9]) was < 40% in each case.
As to `CC(C)[C@H](NC(=O)[C@@H]1C=C2c3cccc4[nH]cc(c34)C[C@H]2N(C)C1)C(=O)N[C@@H](Cc1ccc([N+](=O)[O-])cc1)C(=O)N1CCC[C@H]1C(N)=O`, the outcome (in [1]; in experiment [2]; in experiment [4]; on Adenosine receptor A2a [11]) was Active. Further, the result (in [3]; on Adenosine receptor A2a [8]; in [10]) was inactive. The Activity (in experiment [5]; on Adenosine receptor A2a [6]; in experiment [7]; in [9]) was < 40% throughout.
